9 compounds from ChEMBL document CHEMBL3112585, “Inhibition of reverse transcriptase and Taq DNA polymerase by compounds possessing the coumarin framework” (Bioorg Med Chem Lett, 2014) can be followed below.

The structures appear in SMILES notation. Activity calls are given as the source filed them. The rule behind the calls is not given here.

Experiment [1] in a line: Inhibition of MMLV reverse transcriptase using desoxynucleotide triphosphate as substrate after 10 mins by RT-PCR analysis. More on the design: species or system Moloney murine leukemia virus. The method in brief:
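Reverse transcription mix: 1 µg RNA in commercial buffer, 2.0 U MMLV-RT, 20 µM random primers, 1.0 mM each dNTP; compounds (DMSO) added at varying concentrations during RT step. Heated 70 °C 10 min, then incubated 1 h at […]. Products on ethidium bromide-stained agarose gel, band intensities quantified by scanning; IC50 = concentration giving 50% inhibition.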

In experiment [2] the target is DNA polymerase I, thermostable (Thermus aquaticus) (UniProt P19821). Put plainly: (§1) Inhibition of Thermus aquaticus taq DNA polymerase by PCR analysis. In a few lines: (§2)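 PCR with 2.5 U Taq polymerase in 40 mM Tris-acetate pH 8.3, 15 mM MgCl2, […], 2.5 mM each dNTP; compounds in DMSO at varying concentrations. 35 cycles: 95 °C 1 min, anneal 56 °C, extend 72 °C 90 s. Ethidium bromide-stained gel band intensities scanned; IC50 = concentration inhibiting activity 50%.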
Sequence of DNA polymerase I, thermostable (Thermus aquaticus) (P19821 whole entry): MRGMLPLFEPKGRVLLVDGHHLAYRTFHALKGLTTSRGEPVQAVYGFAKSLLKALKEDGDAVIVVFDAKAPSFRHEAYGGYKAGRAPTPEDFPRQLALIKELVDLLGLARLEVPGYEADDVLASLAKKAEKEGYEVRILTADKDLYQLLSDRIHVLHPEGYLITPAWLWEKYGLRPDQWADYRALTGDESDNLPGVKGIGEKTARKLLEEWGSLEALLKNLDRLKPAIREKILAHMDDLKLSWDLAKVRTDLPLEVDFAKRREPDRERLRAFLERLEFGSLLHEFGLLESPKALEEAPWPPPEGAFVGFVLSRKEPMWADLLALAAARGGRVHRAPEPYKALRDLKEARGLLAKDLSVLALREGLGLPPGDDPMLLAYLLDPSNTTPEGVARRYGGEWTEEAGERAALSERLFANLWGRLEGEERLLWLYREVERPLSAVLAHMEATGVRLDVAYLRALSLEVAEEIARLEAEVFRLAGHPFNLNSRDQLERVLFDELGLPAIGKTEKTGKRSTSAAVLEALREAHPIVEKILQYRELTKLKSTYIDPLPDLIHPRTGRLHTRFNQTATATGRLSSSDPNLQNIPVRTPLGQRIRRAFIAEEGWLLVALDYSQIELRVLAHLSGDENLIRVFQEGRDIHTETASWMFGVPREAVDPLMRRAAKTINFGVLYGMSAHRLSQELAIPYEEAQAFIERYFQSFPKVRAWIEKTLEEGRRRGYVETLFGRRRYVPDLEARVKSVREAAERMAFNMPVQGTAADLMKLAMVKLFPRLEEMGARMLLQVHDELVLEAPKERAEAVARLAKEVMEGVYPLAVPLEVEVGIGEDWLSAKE

Experiment [3] addresses DNA polymerase I, thermostable (Thermus aquaticus, UniProt P19821). The experiment is described as §1. The method in brief:
as §2

Sequence of DNA polymerase I, thermostable (P19821 whole entry): as above

`C=CCc1c(O)c2ccccc2oc1=O` yielded a 50% inhibitory concentration (IC50) in experiment [1] of 51 µM. Further, the inhibition result in experiment [2] is “inactive”.

In experiment [1], `O=c1ccc2ccccc2o1` [COUMARIN] registered an IC50 of 38.6 µM. The inhibition result in experiment [2] was “inactive”.

Regarding `CC(C)(O)C(Br)COc1c2c(cc3oc(=O)ccc13)OCO2` (stereo unspecified), in experiment [3], the IC50 is 57.9 µM.

In the case of `C/C(C=O)=C\COc1c2c(cc3oc(=O)ccc13)OCO2`, the inhibition entry in experiment [2] was “inactive”.

Regarding `CC(C)(O)C(=O)COc1c2c(cc3oc(=O)ccc13)OCO2`, the inhibition entry in experiment [2] was “inactive”.

Regarding `COc1cc2c(c3oc(=O)ccc13)OCO2`, the inhibition result in experiment [2] is “inactive”.

Regarding `C/C(=C\COc1c2c(cc3oc(=O)ccc13)OCO2)CO`, in experiment [3], it took 48.1 µM to reach half-maximal inhibition (IC50).

In the case of `CC(C)=CCOc1c2c(cc3oc(=O)ccc13)OCO2`, the inhibition entry in experiment [2] is “inactive”.

As for `CC(C)(O)C(O)COc1c2c(cc3oc(=O)ccc13)OCO2` (stereo unspecified), the inhibition result in experiment [2] was “inactive”.
